{
  "source": "ChEMBL document CHEMBL1137973",
  "about": "“Anthranilate 4H-oxazol-5-ones: novel small molecule antibacterial acyl carrier protein synthase (AcpS) inhibitors” (Bioorg Med Chem Lett, 2004)",
  "key": {"Bacillus subtilis": {"tested_on": "Bacillus subtilis", "test": "Minimum inhibitory concentration required against Bacillus subtilis was determined", "type": "functional", "procedure,_shortened": "(§1)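 MICs against aerobic bacteria were determined by broth microdilution as recommended by NCCLS. Each compound was tested once against each strain. Standard error per run is 1 dilution.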"}, "[1]": {"test": "Minimum inhibitory concentration required against […] faecalis ATCC strain was determined", "type": "functional", "settings": "Enterococcus faecalis", "procedure,_shortened": "as §1"}, "Enterococcus faecalis": {"tested_on": "Enterococcus faecalis", "test": "Minimum inhibitory concentration required against Enterococcus faecalis VRE strain was determined", "type": "functional", "procedure,_shortened": "as §1"}, "Streptococcus pneumoniae": {"tested_on": "Streptococcus pneumoniae", "test": "Minimum inhibitory concentration required against Streptococcus pneumoniae", "type": "functional", "procedure,_shortened": "as §1"}, "[2]": {"target": "T1, Holo-[acyl-carrier-protein] synthase (Bacillus subtilis (strain 168), UniProt P96618)", "T1 sequence (P96618 whole entry)": "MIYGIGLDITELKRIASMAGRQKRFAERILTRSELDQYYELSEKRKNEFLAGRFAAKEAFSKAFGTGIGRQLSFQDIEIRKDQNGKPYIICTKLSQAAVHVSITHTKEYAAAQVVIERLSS", "test": "In vitro inhibitory activity against Holo-[acyl-carrier-protein] synthase was determined using Bacillus subtilis GST-Acp-HTRFassay", "procedure,_shortened": "(§2)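 B. subtilis AcpS at 15 ng/mL was incubated with biotin-CoA and GST-ACP as acceptor. Buffer was 50 mM Tris·HCl pH 8.0 with 7.5 mM MgCl2, 3.75 mM DTT, 0.0375% Tween-20 and BSA. The reaction ran 3 h at room temperature. It was stopped with EDTA/KF containing europium cryptate anti-GST antibody plus streptavidin–allophycocyanin, and read by HTRF. Standard error per run is 10%.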"}, "[3]": {"target": "T1, Holo-[acyl-carrier-protein] synthase", "test": "In vitro inhibitory activity against acyl carrier protein synthase (AcpS) in Bacillus subtilis GST-Acp-HTRFassay", "procedure,_shortened": "as §2"}},
  "data": [
    {"smiles": "O=C(O)c1cc(Br)ccc1/N=C/c1nc(-c2ccc(C(F)(F)F)c(F)c2)oc1O", "values": [
      {"measurement": "MIC", "setting": "Bacillus subtilis", "result": 50, "unit": "µM"},
      {"measurement": "MIC", "setting": "[1]", "result": 25, "unit": "µM"},
      {"measurement": "MIC", "setting": "Enterococcus faecalis", "result": 25, "unit": "µM"},
      {"measurement": "MIC", "setting": "Streptococcus pneumoniae", "result": 12.5, "unit": "µM"},
      {"measurement": "IC50", "setting": "[2]", "result": 1500, "unit": "nM"}
    ]},
    {"smiles": "O=C(O)c1cc(Cl)ccc1/N=C/c1nc(-c2ccc(C(F)(F)F)c(F)c2)oc1O", "values": [
      {"measurement": "MIC", "setting": "Bacillus subtilis", "result": 50, "unit": "µM"},
      {"measurement": "MIC", "setting": "[1]", "result": 50, "unit": "µM"},
      {"measurement": "MIC", "setting": "Enterococcus faecalis", "result": 50, "unit": "µM"},
      {"measurement": "MIC", "setting": "Streptococcus pneumoniae", "result": 12.5, "unit": "µM"},
      {"measurement": "IC50", "setting": "[2]", "result": 1100, "unit": "nM"}
    ]},
    {"smiles": "O=C(O)c1cc(F)ccc1/N=C/c1nc(-c2ccc(C(F)(F)F)cc2)oc1O", "values": [
      {"measurement": "MIC", "setting": "Bacillus subtilis", "result": 200, "unit": "µM"},
      {"measurement": "MIC", "setting": "[1]", "result": 100, "unit": "µM"},
      {"measurement": "MIC", "setting": "Enterococcus faecalis", "result": 200, "unit": "µM"},
      {"measurement": "MIC", "setting": "Streptococcus pneumoniae", "result": 100, "unit": "µM"},
      {"measurement": "IC50", "setting": "[2]", "result": 1900, "unit": "nM"}
    ]},
    {"smiles": "CC(=O)Nc1ccc(/N=C/c2nc(-c3ccc(C(F)(F)F)c(F)c3)oc2O)c(C(=O)O)c1", "values": [
      {"measurement": "MIC", "setting": "Bacillus subtilis", "result": "> 200", "unit": "µM"},
      {"measurement": "MIC", "setting": "[1]", "result": "> 200", "unit": "µM"},
      {"measurement": "MIC", "setting": "Enterococcus faecalis", "result": "> 200", "unit": "µM"},
      {"measurement": "MIC", "setting": "Streptococcus pneumoniae", "result": 200, "unit": "µM"},
      {"measurement": "IC50", "setting": "[2]", "result": 130, "unit": "nM"}
    ]},
    {"smiles": "Cc1ccc(/N=C/c2nc(-c3ccc(C(F)(F)F)cc3)oc2O)c(C(=O)O)c1", "values": [
      {"measurement": "MIC", "setting": "Bacillus subtilis", "result": 100, "unit": "µM"},
      {"measurement": "MIC", "setting": "[1]", "result": "> 200", "unit": "µM"},
      {"measurement": "MIC", "setting": "Enterococcus faecalis", "result": 100, "unit": "µM"},
      {"measurement": "MIC", "setting": "Streptococcus pneumoniae", "result": 100, "unit": "µM"},
      {"measurement": "IC50", "setting": "[2]", "result": 830, "unit": "nM"}
    ]},
    {"smiles": "O=C(O)c1cc(I)ccc1/N=C/c1nc(-c2ccc(Cl)cc2)oc1O", "values": [
      {"measurement": "MIC", "setting": "Bacillus subtilis", "result": 200, "unit": "µM"},
      {"measurement": "MIC", "setting": "[1]", "result": 25, "unit": "µM"},
      {"measurement": "MIC", "setting": "Enterococcus faecalis", "result": 50, "unit": "µM"},
      {"measurement": "MIC", "setting": "Streptococcus pneumoniae", "result": 12.5, "unit": "µM"},
      {"measurement": "IC50", "setting": "[2]", "result": 1300, "unit": "nM"}
    ]},
    {"smiles": "O=C(O)c1cc(Br)c(Cl)cc1/N=C/c1nc(-c2ccc(Cl)cc2)oc1O", "values": [
      {"measurement": "MIC", "setting": "Bacillus subtilis", "result": "> 200", "unit": "µM"},
      {"measurement": "MIC", "setting": "[1]", "result": "> 200", "unit": "µM"},
      {"measurement": "IC50", "setting": "[2]", "result": "> 20000", "unit": "nM"}
    ]},
    {"smiles": "Cc1ccc(/N=C/c2nc(-c3cccc(OC(F)(F)F)c3)oc2O)c(C(=O)O)c1", "values": [
      {"measurement": "MIC", "setting": "Bacillus subtilis", "result": 25, "unit": "µM"},
      {"measurement": "MIC", "setting": "[1]", "result": 200, "unit": "µM"},
      {"measurement": "MIC", "setting": "Enterococcus faecalis", "result": 100, "unit": "µM"},
      {"measurement": "IC50", "setting": "[3]", "result": 4400, "unit": "nM"},
      {"measurement": "MIC", "setting": "Streptococcus pneumoniae", "result": 25, "unit": "µM"}
    ]},
    {"smiles": "O=C(O)c1ccccc1/N=C/c1nc(-c2ccc(Cl)cc2)oc1O", "values": [
      {"measurement": "MIC", "setting": "Bacillus subtilis", "result": "> 200", "unit": "µM"},
      {"measurement": "MIC", "setting": "[1]", "result": "> 200", "unit": "µM"},
      {"measurement": "MIC", "setting": "Enterococcus faecalis", "result": "> 200", "unit": "µM"},
      {"measurement": "MIC", "setting": "Streptococcus pneumoniae", "result": "> 200", "unit": "µM"},
      {"measurement": "IC50", "setting": "[2]", "result": 15000, "unit": "nM"}
    ]},
    {"smiles": "O=C(O)c1cc(Br)ccc1/N=C/c1nc(-c2cccc(OC(F)(F)F)c2)oc1O", "values": [
      {"measurement": "MIC", "setting": "Bacillus subtilis", "result": 25, "unit": "µM"},
      {"measurement": "MIC", "setting": "[1]", "result": 50, "unit": "µM"},
      {"measurement": "MIC", "setting": "Enterococcus faecalis", "result": 25, "unit": "µM"},
      {"measurement": "MIC", "setting": "Streptococcus pneumoniae", "result": 12.5, "unit": "µM"},
      {"measurement": "IC50", "setting": "[2]", "result": 15000, "unit": "nM"}
    ]},
    {"smiles": "COc1ccc(-c2nc(/C=N/c3ccc(F)cc3C(=O)O)c(O)o2)cc1", "values": [
      {"measurement": "MIC", "setting": "Bacillus subtilis", "result": "> 200", "unit": "µM"},
      {"measurement": "MIC", "setting": "[1]", "result": "> 200", "unit": "µM"},
      {"measurement": "IC50", "setting": "[2]", "result": "> 20000", "unit": "nM"}
    ]},
    {"smiles": "O=C(O)c1cc(Cl)ccc1/N=C/c1nc(-c2cccc(OC(F)(F)F)c2)oc1O", "values": [
      {"measurement": "MIC", "setting": "Bacillus subtilis", "result": 50, "unit": "µM"},
      {"measurement": "MIC", "setting": "[1]", "result": 100, "unit": "µM"},
      {"measurement": "MIC", "setting": "Enterococcus faecalis", "result": 50, "unit": "µM"},
      {"measurement": "MIC", "setting": "Streptococcus pneumoniae", "result": 25, "unit": "µM"},
      {"measurement": "IC50", "setting": "[2]", "result": 20000, "unit": "nM"}
    ]},
    {"smiles": "O=C(O)c1ccccc1/N=C/c1nc(-c2ccccc2)oc1O", "values": [
      {"measurement": "IC50", "setting": "[2]", "result": "> 20000", "unit": "nM"}
    ]},
    {"smiles": "Cc1ccc(/N=C/c2nc(-c3ccc(C(F)(F)F)c(F)c3)oc2O)c(C(=O)O)c1", "values": [
      {"measurement": "MIC", "setting": "Bacillus subtilis", "result": 25, "unit": "µM"},
      {"measurement": "MIC", "setting": "[1]", "result": 100, "unit": "µM"},
      {"measurement": "MIC", "setting": "Enterococcus faecalis", "result": 100, "unit": "µM"},
      {"measurement": "MIC", "setting": "Streptococcus pneumoniae", "result": 25, "unit": "µM"},
      {"measurement": "IC50", "setting": "[2]", "result": 270, "unit": "nM"}
    ]},
    {"smiles": "O=C(O)c1cc(F)ccc1/N=C/c1nc(-c2ccc(Cl)cc2)oc1O", "values": [
      {"measurement": "MIC", "setting": "Bacillus subtilis", "result": "> 200", "unit": "µM"},
      {"measurement": "MIC", "setting": "[1]", "result": 100, "unit": "µM"},
      {"measurement": "MIC", "setting": "Enterococcus faecalis", "result": 100, "unit": "µM"},
      {"measurement": "MIC", "setting": "Streptococcus pneumoniae", "result": 200, "unit": "µM"},
      {"measurement": "IC50", "setting": "[2]", "result": 2100, "unit": "nM"}
    ]},
    {"smiles": "O=C(O)c1cc(Br)ccc1/N=C/c1nc(-c2ccc(Cl)cc2)oc1O", "values": [
      {"measurement": "MIC", "setting": "Bacillus subtilis", "result": "> 200", "unit": "µM"},
      {"measurement": "MIC", "setting": "[1]", "result": 100, "unit": "µM"},
      {"measurement": "MIC", "setting": "Enterococcus faecalis", "result": 200, "unit": "µM"},
      {"measurement": "MIC", "setting": "Streptococcus pneumoniae", "result": 100, "unit": "µM"},
      {"measurement": "IC50", "setting": "[2]", "result": 3400, "unit": "nM"}
    ]},
    {"smiles": "O=C(O)c1cc(Br)c(Cl)cc1/N=C/c1nc(-c2ccc(C(F)(F)F)cc2)oc1O", "values": [
      {"measurement": "MIC", "setting": "Bacillus subtilis", "result": "> 200", "unit": "µM"},
      {"measurement": "MIC", "setting": "[1]", "result": 100, "unit": "µM"},
      {"measurement": "MIC", "setting": "Enterococcus faecalis", "result": 50, "unit": "µM"},
      {"measurement": "MIC", "setting": "Streptococcus pneumoniae", "result": 100, "unit": "µM"},
      {"measurement": "IC50", "setting": "[2]", "result": 2000, "unit": "nM"}
    ]}
  ]
}
